Assay results reported in ChEMBL document CHEMBL1148471, “Synthesis of mono- and bisdihydrodipyridopyrazines and assessment of their DNA binding and cytotoxic properties” (J Med Chem, 2004).
Activity calls are given as the source filed them. No cut-off for these calls is given here.

How the values were obtained:
L1210 [1] = assay: Percentage of L1210 cell line in G2M-phase of cell cycle at 0.5 uM; format: functional, Mus musculus
Outline: (§1)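 L1210 cells (2.5 × 10^5 cells/mL) incubated 21 h with compound at the stated concentration. Cells fixed in 70% ethanol, then stained 30 min at 20 °C in PBS with 100 µg/mL RNase and 25 µg/mL propidium iodide. Flow cytometry on 10^4 cells per sample, 488 nm excitation, 615 nm long-pass emission. Output is the percentage of cells in each cycle phase.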

L1210 [2] = assay: Percentage of L1210 cell line in 8 N-phase of cell cycle at 0.5 uM; format: functional, Mus musculus; outline: as §1
L1210 [3] = assay: Inhibitory concentration against L1210 murine leukemia cell line; format: functional, cell-based; details: Mus musculus
Outline: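 L1210 cells grown in RPMI 1640 with 10% fetal calf serum, 2 mM L-glutamine, penicillin/streptomycin and 10 mM HEPES (pH 7.4). Cells exposed 48 h to graded concentrations (nine serial dilutions, triplicate). Viability read by microculture tetrazolium assay. IC50 = concentration reducing optical density by 50% versus untreated controls.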

L1210 [4] = assay: Toxicity of compound was tested at 25 uM;Toxic; format: cell-based; details: mouse, l1210, 25 µM
L1210 [5] = assay: Percentage of L1210 cell line in S-phase of cell cycle at 100 uM; NS = no specific effect (toxic at 2 uM); format: functional, cell-based; details: Mus musculus; outline: as §1
L1210 [6] = assay: Percentage of L1210 cell line in S-phase of cell cycle at 100 uM; NS = no specific effect (toxic at 10 uM); format: functional, cell-based; details: Mus musculus; outline: as §1
L1210 [7] = assay: Percentage of L1210 cell line in G2M-phase of cell cycle at 1 uM; format: functional, Mus musculus; outline: as §1
L1210 [8] = assay: Percentage of L1210 cell line in G1-phase of cell cycle at 25 uM; format: functional, Mus musculus; outline: as §1
L1210 [9] = assay: Percentage of L1210 cell line in G2M-phase of cell cycle at 50 uM; format: functional, Mus musculus; outline: as §1
L1210 [10] = assay: Percentage of L1210 cell line in G2M-phase of cell cycle at 20 uM; format: functional, Mus musculus; outline: as §1
L1210 [11] = assay: Percentage of L1210 cell line in 8 N-phase of cell cycle at 1 uM; format: functional, Mus musculus; outline: as §1
L1210 [12] = assay: Percentage of L1210 cell line in S-phase of cell cycle at 100 uM; format: functional, Mus musculus; outline: as §1
L1210 [13] = assay: Percentage of L1210 cell line in G2M-phase of cell cycle at 100 uM; format: functional, Mus musculus; outline: as §1
L1210 [14] = assay: Percentage of L1210 cell line in 8 N-phase of cell cycle at 1 uM; Toxic; format: toxicity, cell-based; details: mouse, l1210, 1 µM; outline: as §1
L1210 [15] = assay: Percentage of L1210 cell line in G2M-phase of cell cycle at 5 uM; format: functional, Mus musculus; outline: as §1
L1210 [16] = assay: Percentage of L1210 cell line in 8 N-phase of cell cycle at 5 uM; format: functional, Mus musculus; outline: as §1
L1210 [17] = assay: Percentage of L1210 cell line in G2M-phase of cell cycle at 10 uM; format: functional, Mus musculus; outline: as §1
L1210 [18] = assay: Percentage of L1210 cell line in 8 N-phase of cell cycle at 10 uM; format: functional, Mus musculus; outline: as §1
L1210 [19] = assay: Percentage of L1210 cell line in G2M-phase of cell cycle at 25 uM; format: functional, Mus musculus; outline: as §1
L1210 [20] = assay: Percentage of L1210 cell line in S-phase of cell cycle at 100 uM; NS = no specific effect (toxic at 5 uM); format: functional, cell-based; details: Mus musculus; outline: as §1
L1210 [21] = assay: Percentage of L1210 cell line in G2M-phase of cell cycle at 2 uM; format: functional, Mus musculus; outline: as §1

## CN(C)CCCCNCc1ccc2c(n1)N(C)c1ncccc1N2C
L1210 [1]
  Activity: 54%
L1210 [2]
  Activity: 32%
L1210 [3]
  IC50: 0.14 µM

## CN(C)CCCCCNCc1ccc2c(n1)N(C)c1ncccc1N2C
L1210 [4]
  Activity: Toxic
L1210 [3]
  IC50: 0.5 µM

## CN1c2ccc(CNCCCCCCCNCc3ccc4c(n3)N(C)c3cccnc3N4C)nc2N(C)c2cccnc21
L1210 [5]
  Activity: inactive
L1210 [3]
  IC50: 0.5 µM

## CN1c2ccc(CNCCCNCc3ccc4c(n3)N(C)c3cccnc3N4C)nc2N(C)c2cccnc21
L1210 [6]
  Activity: inactive
L1210 [3]
  IC50: 4 µM

## CN1c2cccnc2N(C)c2nc(CNCCCNCc3ccc4c(n3)N(C)c3ncccc3N4C)ccc21
L1210 [7]
  Activity: 68%
L1210 [3]
  IC50: 0.43 µM

## CN(C)CCNCc1ccc2c(n1)N(C)c1cccnc1N2C
L1210 [8]
  Activity: 55%
L1210 [3]
  IC50: 26.7 µM

## CN1c2ccc(C=O)nc2N(C)c2cccnc21
L1210 [9]
  Activity: 90%
L1210 [3]
  IC50: 21.6 µM

## CN1c2cccnc2N(C)c2nc(CNCCNCCNCCNCc3ccc4c(n3)N(C)c3ncccc3N4C)ccc21
L1210 [10]
  Activity: 70%
L1210 [3]
  IC50: 4.1 µM

## CN1c2cccnc2N(C)c2nc(CNCCCNCCCNCc3ccc4c(n3)N(C)c3ncccc3N4C)ccc21
L1210 [7]
  Activity: 65%
L1210 [11]
  Activity: 18%
L1210 [3]
  IC50: 0.36 µM

## CN1c2cccnc2N(C)c2ncccc21
L1210 [12]
  Activity: 49%
L1210 [13]
  Activity: 34%
L1210 [3]
  IC50: 34 µM

## CN(C)CCC(=O)NCc1ccc2c(n1)N(C)c1ncccc1N2C
L1210 [3]
  IC50: 21.1 µM

## CN1c2cccnc2N(C)c2cccnc21
L1210 [12]
  Activity: 51%
L1210 [3]
  IC50: 31.1 µM

## CN1c2cccnc2N(C)c2nc(CNCCCN)ccc21
L1210 [7]
  Activity: 65%
L1210 [14]
  Activity: Toxic
L1210 [3]
  IC50: 0.14 µM

## CN1c2cccnc2N(C)c2nc(CNCCCOCCCNCc3ccc4c(n3)N(C)c3ncccc3N4C)ccc21
L1210 [15]
  Activity: 78%
L1210 [16]
  Activity: 18%
L1210 [3]
  IC50: 0.68 µM

## CN1c2cccnc2N(C)c2nc(C=O)ccc21
L1210 [3]
  IC50: 20 µM

## CN(C)CCNCc1ccc2c(n1)N(C)c1ncccc1N2C
L1210 [17]
  Activity: 47%
L1210 [18]
  Activity: 4%
L1210 [3]
  IC50: 11.3 µM

## CN1c2cccnc2N(C)c2nc(CNCCCNCCCCNCCCNCc3ccc4c(n3)N(C)c3ncccc3N4C)ccc21
L1210 [15]
  Activity: 72%
L1210 [3]
  IC50: 0.71 µM

## CN(C)CCCNCc1ccc2c(n1)N(C)c1cccnc1N2C
L1210 [19]
  Activity: 39%
L1210 [3]
  IC50: 9.2 µM

## CN1c2cccnc2N(C)c2nc(CNCCCCNCc3ccc4c(n3)N(C)c3ncccc3N4C)ccc21
L1210 [3]
  IC50: 1.7 µM
L1210 [20]; in the assay text read “at 5 uM” for “at 100 uM”
  Activity: inactive

## CN(C)CCCNCc1ccc2c(n1)N(C)c1ncccc1N2C
L1210 [7]
  Activity: 66%
L1210 [11]
  Activity: 14%
L1210 [3]
  IC50: 0.17 µM

## CN(CCCNCc1ccc2c(n1)N(C)c1cccnc1N2C)CCCNCc1ccc2c(n1)N(C)c1cccnc1N2C
L1210 [6]
  Activity: inactive
L1210 [3]
  IC50: 3.5 µM

## CN(C)CCCN(C)Cc1ccc2c(n1)N(C)c1ncccc1N2C
L1210 [3]
  IC50: 11.5 µM

## CN1c2cccnc2N(C)c2nc(CNCCCCCCCNCc3ccc4c(n3)N(C)c3ncccc3N4C)ccc21
L1210 [3]
  IC50: 0.71 µM
L1210 [20]
  Activity: inactive

## CN1c2cccnc2N(C)c2nc(CNCCCNCc3ccc4c(n3)N(C)c3cccnc3N4C)ccc21
L1210 [21]
  Activity: 66%
L1210 [3]
  IC50: 0.48 µM

## CN(C)CCCNC(=O)c1ccc2c(n1)N(C)c1ncccc1N2C
L1210 [17]
  Activity: 67%
L1210 [3]
  IC50: 1.7 µM

## CN1c2cccnc2N(C)c2nc(CNCCNCc3ccc4c(n3)N(C)c3ncccc3N4C)ccc21
L1210 [17]
  Activity: 79%
L1210 [3]
  IC50: 2.7 µM
